The list is not random: actives were taken first. Their share in the collection is about 3.1%.
miR-122 sensor – miR-122 Renilla sensor signal increase in Huh7, primary screen, miR-122 inhibitor project, cell-based, single point, plate reader. Huh7 miR-122 Renilla luciferase sensor, 48 h; neutral wells = 0, positive control = 100. hit rate 0.3% among 340,000. activation (reporter increase), % at 12.5 µM;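 active means mean replicate activation score at least 90 and every replicate individually at or above 90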;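 further: higher luciferase means less miR-122 activity so hits act as miR-122 inhibitors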
CFTR F508del cor – F508del CFTR correction, initial screen, CFBE line, single point. hit rate 0.36% among 350,000. CFBE cells, YFP halide quenching; stimulated with forskolin plus potentiator P3; % fluorescence drop versus neutral controls. activity (quench increase), % at 7.58 µM. AID 720511, 2013;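 active means mean added fluorescence quench of at least 8% versus neutral control, with both replicates also reaching 8%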;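 further: cells transiently co-express mutant CFTR-F508del with the halide-sensitive YFP; corrector assay measuring rescue of mutant channel to the surface after 24 h compound exposure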
rRNA inh HTS – reduced GFP signal of wild-type E. coli, primary screen, bacterial rRNA inhibitor project, GFP/RFP fluorescence, OD600, single point; GFP signal change (wild-type ribosome), % (test concentration not listed); hit rate 1.6% among 350,000; E. coli WT GFP vs humanized-ribosome RFP mutants, 24 h; hits give low values; DMSO median 0, no signal -100;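 active means significant combined selectivity score with lowered wild-type GFP, culture density cut under 30%, mutant RFP and density less affected; inactive means any of these conditions unmet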
Cneo AK release – Cryptococcus neoformans cell lysis inducers, primary screen, AK release luminescence, single concentration. C. neoformans lysis, adenylate kinase release luminescence, 4 h; normalised: neutral wells 0, clomiphene wells 100. AID 651654, 2012. lysis activity, % at 15 µM. hit rate 0.2% among 360,000;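 active means mean lysis activity across replicates of at least 80%, whatever share of replicates individually reach that level; inactive means mean lysis activity below 80%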
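Material – log-phase Cryptococcus neoformans yeast cells · Input – 5 × 10^6 yeast cells/mL · Medium – fresh YPD growth medium · Doses – single compound concentration per well · Timing – static 4 h at 37 °C with compound, 1 h detection · Detection – adenylate kinase release luminescence · Read-out – signal increase indicating cell lysis · Control set – Clomiphene as positive lysis control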
GSIS activator – GLuc luminescence reporter in INS-1E cells, primary screen for activators of glucose-dependent secretion of insulin. INS-1E GLuc reporter insulin secretion, 2-3 h. activation, % at 16.6 µM. hit rate 0.61% among 370,000. AID 743287, 2014;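 active means lowest replicate activation of at least 40%, so every replicate reaches that level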;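 further: 0% = median of neutral control wells and 100% = median of IBMX positive control wells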
Env fusion inh – inhibitors of HIV-1 Env-driven cell-cell fusion, primary screen, HeLa-JRFL effector, CEM21 target cells, luciferase | inhibition, % at 12.3 µM | hit rate 1.1% among 360,000 | AID 651610, 2012;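 active means mean replicate inhibition score of at least 50 and every replicate individually at or above 50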;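 further: 0% = plate neutral controls and 100% = maraviroc near 300 nM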
* marks the source's active call; other numbers are inactive results; i = inactive; / = not tested or not shown; [ ] = remark or other dose.

SMILES	miR-122 sensor	CFTR F508del cor	rRNA inh HTS	Cneo AK release	GSIS activator	Env fusion inh
Cc1cc(S(=O)(=O)N(Cc2ccc3c(c2)OCO3)CC2CCCO2)ccc1-n1cnnn1 (centres undefined)	52	/	/	1	/	/
C[C@@H]1CN([C@H](C)CO)C(=O)c2cccc(N(C)C)c2O[C@H]1CN(C)Cc1ccc(Cl)c(Cl)c1	-1[16.7 µM]	-3	-4	3	-11	10[16.7 µM]
C[C@H](CO)N1C[C@H](C)[C@@H](CN(C)C(=O)Nc2ccc(F)cc2)Oc2c(NC(=O)C3CCCCC3)cccc2C1=O	0[16.7 µM]	-4	3	14	-7	/
O=C(Nc1ccccc1C(=O)O)c1cccc(S(=O)(=O)Nc2ccc(Br)cc2)c1	/	0	-24	-3	13	-13
COc1nc(Nc2nc3ccccc3c(=O)[nH]2)nc2ccc(C)cc12	10	-10	16	1	-4	103*
CCCN(C)C[C@H]1Oc2ncc(C#CCN(C)C)cc2C(=O)N([C@H](C)CO)C[C@@H]1C	6[16.7 µM]	-3	-3	-4	13	15[16.7 µM]
NC(=S)NN=Cc1nccc2c(C(F)(F)C(F)(F)C(F)(F)F)cccc12	-2	1	-4	1	/	-7
O=C(c1ccco1)c1nnn(Cc2ccccc2)c1-c1ccccc1	11	2	-36*	-1	-6	/
COc1ccc(/C=C2/SC(=O)N(NS(=O)(=O)c3ccccc3)C2=S)cc1OC	-10	-1	-20	-1	49*	/
COc1cc2c(c(OC)c1OC)-c1ccc(N(C)CC(OC)OC)c(=O)cc1[C@@H](NC(C)=O)CC2	/	4	15	/	-5	i
Cc1cc(Cn2nnc3ccccc32)c(O)c(C(C)(C)C)c1	134*	3	4	-1	-6	40
CO[C@H]1CN(C)C(=O)c2ccc(NC(=O)C3CC3)cc2OC[C@@H](C)N(Cc2ccccc2)C[C@@H]1C	-8[16.7 µM]	1	-6	-5	-39	/
CCC(=O)N1[C@H](CO)[C@H](c2ccccc2-c2cccc(C)c2)[C@@H]1C#N	/	0	-2	/	-16	/
CN1C(=O)c2cc(NC(=O)c3ccc(F)cc3)ccc2OC[C@H]2O[C@H](CC(=O)NCC3CC3)CC[C@@H]21	-3[16.7 µM]	-1	1	-4	-3	2[16.7 µM]
Cc1ccc(N/C=C(\[N+](=O)[O-])S(=O)(=O)c2ccccc2)cc1	/	-1	-22*	/	1	8
C[C@H](CO)N1C[C@H](C)[C@@H](CN(C)C(=O)Nc2cccc3ccccc23)Oc2c(NS(=O)(=O)c3ccc(F)cc3)cccc2C1=O	10[16.7 µM]	0	-1	-10	2	/
N#C/C(=N\Nc1cccc(F)c1)C(=N)N1CCCCCC1	/	-4	17	/	4	-45
CC(C)C[C@@H](COCc1cccc(Cl)c1)N1CCN(C(=O)c2cccc(C(F)(F)F)c2)CCC1=O	/	-1	-1	/	-1	58*
COc1ccc(CN(CC2CCCO2)S(=O)(=O)c2ccc(-n3cnnn3)c(OC)c2)cc1 (centres undefined)	/	-1	-32	/	-2	-25
COc1ccc(NC(=O)Nc2ccc3c(c2)C(=O)N([C@@H](C)CO)C[C@H](C)[C@@H](CN(C)S(C)(=O)=O)O3)cc1	-12[16.7 µM]	0	2	0	4	/
CC[C@@]12C(=O)N(c3ccccc3)C(=O)N1[C@H](c1cccc(C)c1)[C@@H]1C(=O)N(Cc3ccccc3)C(=O)[C@@H]12	-5	1	2	6	1	88*
COc1cc(/C=N/NC(=O)c2cccnc2)ccc1OS(=O)(=O)c1ccc(C)cc1	/	0	-23	/	18	13
CCC(=O)Nc1ccc2c(c1)C(=O)N(C)[C@@H]1CC[C@H](CC(=O)NCc3ccc(OC)cc3)O[C@@H]1CO2	7[16.7 µM]	-2	-1	-2	-11	-3[16.7 µM]
CCOc1ccccc1NS(=O)(=O)c1ccc(Br)s1	22	-2	-21*	-1	-45	/
COc1ccc(-c2cc(C(=O)N3CCCCCC3)c3ccccc3n2)c(OC)c1	6	3	-33*	2	-44	-20
Cc1ccc(S(=O)(=O)Nc2ccc3c(c2)C(=O)N(C)[C@H]2CC[C@@H](CC(=O)O)O[C@@H]2CO3)cc1	3[16.7 µM]	-3	1	-1	-3	4[16.7 µM]
CCOC(=O)c1[nH]c2ccc(OC)cc2c1NC(=O)/C=C/c1ccc2c(c1)OCO2	/	/	/	/	66*	-12
